Active and inactive are the calls of the source. Unless noted, no cut-off for these calls is given here.
How the values were obtained:
[1] = target: T1, 5-hydroxytryptamine receptor 3A (Homo sapiens) (UniProt P46098); assay: Positive allosteric modulation of human 5-HT3A receptor expressed in Xenopus laevis oocytes assessed as increase in 5-HT-induced channel current at 10 uM at -90 mV holding potential by two-electrode voltage clamp method; type: cell-based
T1 sequence (whole entry): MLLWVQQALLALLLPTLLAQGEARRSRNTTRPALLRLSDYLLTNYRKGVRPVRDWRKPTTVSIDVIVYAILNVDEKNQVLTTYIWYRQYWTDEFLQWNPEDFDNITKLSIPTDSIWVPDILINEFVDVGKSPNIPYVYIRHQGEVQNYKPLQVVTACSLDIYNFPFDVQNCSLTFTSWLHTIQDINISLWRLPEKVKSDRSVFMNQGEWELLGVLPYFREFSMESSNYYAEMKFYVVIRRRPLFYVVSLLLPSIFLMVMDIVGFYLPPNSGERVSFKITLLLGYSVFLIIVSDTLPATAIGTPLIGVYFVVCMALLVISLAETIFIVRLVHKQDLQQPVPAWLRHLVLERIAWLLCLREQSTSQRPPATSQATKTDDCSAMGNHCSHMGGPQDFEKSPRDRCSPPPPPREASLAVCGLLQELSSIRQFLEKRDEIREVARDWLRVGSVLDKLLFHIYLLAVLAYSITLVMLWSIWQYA

Mus musculus [2] = assay: Anti-schizophrenic activity in ip dosed C57BL/6J mouse assessed as protection against MK-801-induced auditory gating deficit by measuring reduction in prepulse inhibition impairment at 8 to 16 dB prepulse intensity; type: functional, organism-based
[3] = target: Neuronal acetylcholine receptor subunit alpha-7 (Homo sapiens, UniProt P36544); assay: Agonist activity at human alpha7 nAChR expressed in Xenopus laevis oocytes assessed as induction of channel current at -90 mV holding potential by two-electrode voltage clamp method; type: cell-based
[4] = Drug uptake in C57BL/6J mouse brain at 1 mg/kg, ip after 2 hrs by LC-MS/MS analysis; type: ADME, organism-based; conditions: read-out: Drug uptake
Summary of the method: (§1)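 C57BL/6J mice given 1 mg/kg i.p. from a 0.4 mg/mL solution in 10% DMSO/50% PEG400/40% SBECD. Plasma and brain taken at 0.5, 2 and 8 h. Samples mixed with internal standard in methanol/acetonitrile (1:1), centrifuged and diluted 10x in methanol:water with 0.1% FA, then measured by HPLC-MS-MS. n = 3; ratio is brain over plasma concentration.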

[5] = Apparent volume of distribution during terminal phase in rat at 60 mg/kg, po by LC-MS/MS analysis; type: ADME, organism-based; conditions: in vivo
Summary of the method: (§2)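 Rat plasma stored at -20 °C, spiked with internal standard, protein-precipitated with methanol, centrifuged and filtered before LC-MS/MS. C18 column at 40 °C, acetonitrile/0.1% formic acid (80:20) isocratic at 0.5 mL/min. Positive ESI with MRM m/z 400.0->129.9. Parameters taken per rat by non-compartmental analysis, n = 3.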

[6] = Half life in rat at 60 mg/kg, po by LC-MS/MS analysis; type: ADME, organism-based; conditions: in vivo; summary of the method: as §2
Mus musculus [7] = assay: (§3) Anti-schizophrenic activity in C57BL/6J mouse assessed as protection against MK-801-induced auditory gating deficit by measuring prepulse inhibition impairment at 1 mg/kg, ip at 8 to 16 dB prepulse intensity (reference value: 11%); type: functional; parameters: scale not given: the % may be the effect or the level left
[8] = Plasma concentration in C57BL/6J mouse at 1 mg/kg, ip after 2 hrs by LC-MS/MS analysis; type: ADME, organism-based; summary of the method: as §1
[9] = Ratio of drug level in C57BL/6J mouse brain to plasma at 1 mg/kg, ip after 2 hrs by LC-MS/MS analysis; type: ADME, organism-based; conditions: read-out: BPR; summary of the method: as §1
[10] = Drug uptake in C57BL/6J mouse brain at 1 mg/kg, ip after 8 hrs by LC-MS/MS analysis; type: ADME, organism-based; conditions: read-out: Drug uptake; summary of the method: as §1
Mus musculus [11] = assay: Anti-schizophrenic activity in C57BL/6J mouse assessed as protection against MK-801-induced auditory gating deficit by measuring prepulse inhibition impairment at 0.3 mg/kg, ip at 8 to 16 dB prepulse intensity (reference value: 11%); type: functional; parameters: scale not given: the % may be the effect or the level left
[12] = Clearance in rat at 3 mg/kg, iv by LC-MS/MS analysis; type: ADME, organism-based; conditions: in vivo; summary of the method: as §2
[13] = AUCinfinity in rat at 3 mg/kg, iv by LC-MS/MS analysis; type: ADME, organism-based; parameters: dose 3 mg/kg, route intravenous, time infinity; conditions: in vivo; summary of the method: as §2
[14] = Oral bioavailability in rat at 60 mg/kg by LC-MS/MS analysis; type: ADME, organism-based; conditions: in vivo; summary of the method: as §2
Mus musculus [15] = assay: as §3, with “intensity pretreated for 30 mins followed by MK-801 treatment and measured after 30 mins” for “intensity”, “8.7%)” for “11%)”; type: functional; parameters: scale not given: the % may be the effect or the level left

Sequence of Neuronal acetylcholine receptor subunit alpha-7 (P36544 whole entry): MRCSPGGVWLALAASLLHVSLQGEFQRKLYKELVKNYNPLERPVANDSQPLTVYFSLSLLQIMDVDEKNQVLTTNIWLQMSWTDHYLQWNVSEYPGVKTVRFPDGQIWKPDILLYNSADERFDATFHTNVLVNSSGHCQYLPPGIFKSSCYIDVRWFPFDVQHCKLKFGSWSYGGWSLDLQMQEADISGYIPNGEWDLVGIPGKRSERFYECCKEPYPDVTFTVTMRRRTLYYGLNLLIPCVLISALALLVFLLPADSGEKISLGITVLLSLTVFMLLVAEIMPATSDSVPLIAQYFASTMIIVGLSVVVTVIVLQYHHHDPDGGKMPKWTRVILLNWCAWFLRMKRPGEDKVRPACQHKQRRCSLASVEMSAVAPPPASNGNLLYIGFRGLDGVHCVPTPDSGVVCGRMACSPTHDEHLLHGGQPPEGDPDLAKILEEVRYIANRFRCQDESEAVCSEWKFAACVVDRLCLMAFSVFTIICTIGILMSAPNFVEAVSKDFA

Activity [1]: inactive
Activity [3]: inactive
concentration at 2 h [4]: 26.3 ng/g
Vd/F [5]: 0.6 L/kg
half-life [6]: 7.4 h
concentration at 2 h [8]: 9.8 ng/mL
Kp at 2 h [9]: 2.7
concentration at 8 h [10]: 3.7 ng/g
clearance [12]: 5 mL/h/kg
AUC(0-inf) [13]: 680 ng·h/mL
bioavailability [14]: 8%
SMILES: Cc1cccc(Cl)c1-n1cnc2nc(SCc3ccccc3)sc2c1=O
Activity (Mus musculus [2]): Dose-dependent effect
Activity (Mus musculus [7]): 28%
Activity (Mus musculus [11]): 26%
Activity (Mus musculus [15]): 30%

— ChEMBL document CHEMBL4308829, “Design and Synthesis of Novel Positive Allosteric Modulators of α7 Nicotinic Acetylcholine Receptors with the Ability To Rescue Auditory Gating Deficit in Mice” (J Med Chem, 2018)
